# Key:
# Pseudomonas aeruginosa = test: Antibacterial activity against Pseudomonas aeruginosa ATCC 13525 after 24 hrs by MTT assay; format: functional; settings: ATCC 13525, 24 h
# Procedure, shortened: (§1)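 MICs by broth microdilution in Mueller-Hinton medium. Compounds were taken from a 100 μg/mL DMSO stock into sterile medium and serially diluted. Inoculum about 10⁵ cfu/mL, incubated 37 °C for 24 h, and MIC read visually. MTT (2 mg/mL in PBS pH 7.4) was then added for 4–5 h at room temperature, dye extracted with acidified isopropanol for 12 h, OD read at 550 nm.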
# Staphylococcus aureus = test: Antibacterial activity against Staphylococcus aureus ATCC 6538 after 24 hrs by MTT assay; format: functional; settings: ATCC 6538, 24 h; procedure, shortened: as §1
# Bacillus subtilis = test: Antibacterial activity against Bacillus subtilis ATCC 6633 after 24 hrs by MTT assay; format: functional; settings: ATCC 6633, 24 h; procedure, shortened: as §1
# Escherichia coli = test: Antibacterial activity against Escherichia coli ATCC 35218 after 24 hrs by MTT assay; format: functional; settings: ATCC 35218, 24 h; procedure, shortened: as §1
# [1] = Toxicity in RBC assessed as hemolysis; format: cell-based; settings: erythrocyte
# [2] = Inhibition of Escherichia coli N-terminal His-tagged FabH expressed in Escherichia coli BL21(DE3) using [3H]-acetyl-CoA after 25 mins by liquid scintillation counting
# Procedure, shortened: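 His-tagged E. coli FabH was expressed with IPTG induction, purified on Ni-NTA and stored in Tris pH 7.6 with DTT and glycerol. Assay in 20 mM sodium phosphate pH 7.0 with 0.5 mM DTT, 0.25 mM MgCl₂, […] ACPS-converted holo-ACP and 1 nM FabH. Started with 25 μM acetyl-CoA plus [³H]acetyl-CoA, run 25 min, stopped with TCA; pellet counted by scintillation. Inhibitors added in DMSO (final ≤2%) for IC50.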
SMILES,MIC (Pseudomonas aeruginosa),MIC (Staphylococcus aureus),MIC (Bacillus subtilis),MIC (Escherichia coli),MHC [1],IC50 [2]
Oc1ccccc1/C=N/c1ccccc1NC(=S)Nc1ccccc1,> 100 µg/mL,> 100 µg/mL,> 100 µg/mL,> 100 µg/mL,,
Oc1c(Br)cc(Br)cc1/C=N/c1ccccc1NC(=S)Nc1ccccc1,> 100 µg/mL,> 100 µg/mL,> 100 µg/mL,> 100 µg/mL,,
Oc1ccc(Cl)cc1/C=N/c1ccccc1NC(=S)Nc1ccccc1,3.13 µg/mL,6.25 µg/mL,12.5 µg/mL,3.13 µg/mL,> 10000 µg/mL,9.5 µM
Oc1ccc(Br)cc1/C=N/c1ccccc1NC(=S)Nc1ccccc1,> 100 µg/mL,> 100 µg/mL,> 100 µg/mL,> 100 µg/mL,,
S=C(Nc1ccccc1)Nc1ccccc1/N=C/c1ccc(Cl)cc1,> 100 µg/mL,> 100 µg/mL,> 100 µg/mL,> 100 µg/mL,,
S=C(Nc1ccccc1)Nc1ccccc1/N=C/c1ccc(Br)cc1,> 100 µg/mL,> 100 µg/mL,50 µg/mL,> 100 µg/mL,,
COc1ccc(/C=N/c2ccccc2NC(=S)Nc2ccccc2)cc1,> 100 µg/mL,> 100 µg/mL,> 100 µg/mL,> 100 µg/mL,,
Oc1ccccc1/C=N/c1ccc(NC(=S)Nc2ccccc2)cc1,6.25 µg/mL,6.25 µg/mL,25 µg/mL,12.5 µg/mL,> 10000 µg/mL,28.7 µM
Oc1c(Br)cc(Br)cc1/C=N/c1ccc(NC(=S)Nc2ccccc2)cc1,> 100 µg/mL,> 100 µg/mL,> 100 µg/mL,> 100 µg/mL,,
Oc1ccc(Cl)cc1/C=N/c1ccc(NC(=S)Nc2ccccc2)cc1,6.25 µg/mL,12.5 µg/mL,12.5 µg/mL,6.25 µg/mL,> 10000 µg/mL,12.8 µM
Oc1ccc(Br)cc1/C=N/c1ccc(NC(=S)Nc2ccccc2)cc1,25 µg/mL,50 µg/mL,50 µg/mL,25 µg/mL,> 10000 µg/mL,39 µM
Fc1ccccc1/C=N/c1ccc(NC(=S)Nc2ccccc2)cc1,> 100 µg/mL,> 100 µg/mL,> 100 µg/mL,> 100 µg/mL,,
O=[N+]([O-])c1ccccc1/C=N/c1ccc(NC(=S)Nc2ccccc2)cc1,> 100 µg/mL,25 µg/mL,50 µg/mL,> 100 µg/mL,,
S=C(Nc1ccccc1)Nc1ccc(/N=C/c2ccc(Cl)cc2Cl)cc1,25 µg/mL,12.5 µg/mL,12.5 µg/mL,12.5 µg/mL,> 10000 µg/mL,30.4 µM
S=C(Nc1ccccc1)Nc1ccc(/N=C/c2cccc(Br)c2)cc1,> 100 µg/mL,> 100 µg/mL,> 100 µg/mL,> 100 µg/mL,,
COc1cccc(/C=N/c2ccc(NC(=S)Nc3ccccc3)cc2)c1,25 µg/mL,50 µg/mL,25 µg/mL,50 µg/mL,> 10000 µg/mL,48.1 µM
Fc1ccc(/C=N/c2ccc(NC(=S)Nc3ccccc3)cc2)cc1,50 µg/mL,25 µg/mL,50 µg/mL,50 µg/mL,,
S=C(Nc1ccccc1)Nc1ccc(/N=C/c2ccc(Cl)cc2)cc1,3.13 µg/mL,6.25 µg/mL,12.5 µg/mL,6.25 µg/mL,> 10000 µg/mL,15.6 µM
S=C(Nc1ccccc1)Nc1ccc(/N=C/c2ccc(Br)cc2)cc1,25 µg/mL,50 µg/mL,50 µg/mL,25 µg/mL,> 10000 µg/mL,40.8 µM
O=[N+]([O-])c1ccc(/C=N/c2ccc(NC(=S)Nc3ccccc3)cc2)cc1,50 µg/mL,50 µg/mL,50 µg/mL,25 µg/mL,,
Cc1ccc(/C=N/c2ccc(NC(=S)Nc3ccccc3)cc2)cc1,25 µg/mL,25 µg/mL,25 µg/mL,12.5 µg/mL,> 10000 µg/mL,25.9 µM
S=C(Nc1ccccc1)Nc1ccc(/N=C/c2ccc(OCc3ccccc3)cc2)cc1,3.13 µg/mL,3.13 µg/mL,6.25 µg/mL,1.56 µg/mL,> 10000 µg/mL,4.3 µM
NC[C@H]1O[C@H](O[C@H]2[C@H](O)[C@@H](O[C@H]3O[C@H](CO)[C@@H](O)[C@H](N)[C@H]3O)[C@H](N)C[C@@H]2N)[C@H](N)[C@@H](O)[C@@H]1O [BEKANAMYCIN],3.13 µg/mL,3.13 µg/mL,0.39 µg/mL,1.56 µg/mL,,
CC1(C)S[C@@H]2[C@H](NC(=O)Cc3ccccc3)C(=O)N2[C@H]1C(=O)O [PENICILLIN G],6.25 µg/mL,6.25 µg/mL,1.56 µg/mL,3.13 µg/mL,,
